Activity calls are given as the source filed them.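 Rule for the calls, unless noted: active = current rise at least 3 SD above the untreated control mean in each of two repeat wells; inactive = the rest.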
Legend:
[1] = nonspecific flux increase, KCNQ1-free cells – parental CHO cells, counter-screen for KCNQ1 potentiator project (AID 493006;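 active = duplicate-averaged activation above buffer control mean plus 5 SD of those controls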); settings: parental CHO-K1 cells, FluxOR thallium flux, at 10 µM; active compounds read high
Procedure, shortened: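 Test system: parental CHO-K1 cells, FluxOR dye-loaded / Probe or stimulus: potassium plus thallium depolarizing stimulus, 5x stock 12.5 mM K2SO4, Tl2SO4 / Timing: overnight 37 °C plating, 90 min dye, 20 min dark compound / Measured by: kinetic thallium-flux fluorescence / Read-out: max-minus-min fluorescence over baseline, percent of buffer-to-R-L3 span / Benchmarks: buffer and R-L3 controls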

[2] = target: Potassium voltage-gated channel subfamily KQT member 1 (Homo sapiens) (UniProt P51787); experiment: enhancement of KCNQ1 channel thallium flux – FluxOR thallium flux, CHO cells, duplicates, confirmation (AID 493007;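 active = potentiation averaged over duplicate wells exceeding buffer-only control mean by more than 3 SD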;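 for outcome: cells depolarized by a potassium plus thallium sulfate stimulus after compound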;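 for potentiation: 0% = buffer-only wells and 100% = R-L3 activator control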); settings: KCNQ1 cell line, FluxOR thallium flux fluorescence, at 10 µM; active compounds read high, % of reference activator effect, buffer zero
Procedure, shortened: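 Assay system: CHO cells carrying KCNQ1 | Controls: Buffer and R-L3 controls | Schedule: FluxOR dye loading 90 min, compound exposure 20 min, room temperature | Read-out: Baseline-normalized fluorescence change, percent of buffer-to-R-L3 range | Replicates: Each compound tested in duplicate | Technique: Kinetic thallium influx fluorescence with FluxOR dye, 10 s baseline, 110 s post-stimulus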

[3] = target: Potassium voltage-gated channel subfamily KQT member 2 (Rattus norvegicus) (UniProt O88943); experiment: KCNQ2 thallium flux enhancement – KCNQ2-CHO-K1 cells, selectivity assay for KCNQ1 potentiator project (AID 493009;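 active = mean duplicate potentiation above the buffer control mean plus 5 SD of buffer wells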;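 note: assay conditions were tuned for KCNQ1 rather than KCNQ2 modulators; signal is max minus min fluorescence divided by baseline after thallium stimulus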); settings: FluxOR thallium flux fluorescence, at 10 µM; active compounds read high, scaled: buffer 0, activator control 100
[4] = target: Potassium voltage-gated channel subfamily KQT member 1 (Homo sapiens) (UniProt P51787); experiment: KCNQ1 activators by electrophysiology – IonWorks patch clamp, KCNQ1-CHO cells, orthogonal assay for KCNQ1 potentiator project, confirmation (AID 493184); settings: automated patch clamp current, at 10 µM; active compounds read high
Procedure, shortened: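 Material: KCNQ1-expressing CHO cells; doses: 10 µM final, single point; probe or stimulus: voltage step from -90 mV holding to +40 mV, 2,000 ms; signal: automated voltage clamp, amphotericin B perforated patch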

Chain of Potassium voltage-gated channel subfamily KQT member 1 (Homo sapiens) (P51787 whole entry, looked up): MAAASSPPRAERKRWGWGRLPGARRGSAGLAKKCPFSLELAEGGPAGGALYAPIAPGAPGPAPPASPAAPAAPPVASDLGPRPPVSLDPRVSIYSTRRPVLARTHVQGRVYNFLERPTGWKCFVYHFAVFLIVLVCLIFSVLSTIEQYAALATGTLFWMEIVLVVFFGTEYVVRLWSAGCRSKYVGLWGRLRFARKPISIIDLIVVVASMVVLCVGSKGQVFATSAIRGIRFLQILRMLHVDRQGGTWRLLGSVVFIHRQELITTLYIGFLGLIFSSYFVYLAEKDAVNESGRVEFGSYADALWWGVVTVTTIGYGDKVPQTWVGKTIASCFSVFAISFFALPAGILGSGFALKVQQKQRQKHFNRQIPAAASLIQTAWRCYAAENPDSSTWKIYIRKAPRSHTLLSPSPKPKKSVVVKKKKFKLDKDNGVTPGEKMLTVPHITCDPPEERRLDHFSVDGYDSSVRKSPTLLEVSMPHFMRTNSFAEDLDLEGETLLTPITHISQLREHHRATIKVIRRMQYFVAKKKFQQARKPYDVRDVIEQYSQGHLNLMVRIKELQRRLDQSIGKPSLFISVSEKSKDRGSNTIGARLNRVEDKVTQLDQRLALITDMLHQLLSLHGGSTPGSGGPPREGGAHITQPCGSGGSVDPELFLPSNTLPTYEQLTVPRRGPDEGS
Chain of Potassium voltage-gated channel subfamily KQT member 2 (Rattus norvegicus) (O88943 whole entry, looked up): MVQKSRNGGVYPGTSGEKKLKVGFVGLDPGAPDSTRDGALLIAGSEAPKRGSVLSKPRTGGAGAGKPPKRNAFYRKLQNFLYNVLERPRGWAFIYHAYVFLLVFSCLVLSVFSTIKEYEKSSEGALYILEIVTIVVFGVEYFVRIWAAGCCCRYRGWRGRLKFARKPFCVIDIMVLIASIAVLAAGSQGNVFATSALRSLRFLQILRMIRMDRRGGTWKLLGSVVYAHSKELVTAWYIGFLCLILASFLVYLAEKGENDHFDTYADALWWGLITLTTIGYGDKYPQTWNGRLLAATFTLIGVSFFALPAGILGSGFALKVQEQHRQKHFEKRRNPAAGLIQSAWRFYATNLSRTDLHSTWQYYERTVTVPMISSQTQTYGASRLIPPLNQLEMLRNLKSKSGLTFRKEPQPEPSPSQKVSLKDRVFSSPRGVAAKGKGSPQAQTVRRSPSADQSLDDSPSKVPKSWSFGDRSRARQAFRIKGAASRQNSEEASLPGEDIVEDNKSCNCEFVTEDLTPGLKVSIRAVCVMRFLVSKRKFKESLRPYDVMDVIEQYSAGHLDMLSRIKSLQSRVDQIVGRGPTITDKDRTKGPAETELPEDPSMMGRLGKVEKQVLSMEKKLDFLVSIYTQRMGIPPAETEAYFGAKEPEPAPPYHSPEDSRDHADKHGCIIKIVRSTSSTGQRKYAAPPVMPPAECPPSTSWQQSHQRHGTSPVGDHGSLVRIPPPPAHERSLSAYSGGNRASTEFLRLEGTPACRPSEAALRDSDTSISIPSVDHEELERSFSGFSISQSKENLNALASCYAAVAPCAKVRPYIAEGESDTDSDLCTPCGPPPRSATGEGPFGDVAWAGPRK

| Compound | activation [1] | potentiation [2] | potentiation [3] | outcome [4] | outcome [1] | outcome [2] | outcome [3] |
| --- | --- | --- | --- | --- | --- | --- | --- |
| O=C1c2ccccc2NC(c2ccc(Br)s2)N1O (stereo unspecified) | 282% (active) | 57% (active) | 252% (active) | inactive |  |  |  |
| Cc1ccc(NC2=C(NC(=O)c3ccccc3)C(=O)c3ccccc3C2=O)cc1Cl |  |  |  | inactive | inactive | inactive | inactive |
| O=C(NN=C1c2ccccc2-c2ccccc21)c1ccccc1Br |  | 37% (active) |  | inactive | inactive |  | inactive |
| O=C(NC(=S)N1CCCc2ccccc21)c1ccccc1 |  |  | 148% (active) | inactive | inactive | inactive |  |
| C/C(=N/NC(=O)c1cc(C2CC2)[nH]n1)c1cccs1 | 150% (active) | 31.5% (active) |  | inactive |  |  | inactive |
| Cc1c(CN2CCN(C)C(CCO)C2)[nH]c2c(Cl)cccc12 (stereo unspecified) |  |  |  | inactive | inactive | inactive | inactive |
| OCCN1CCN(CCCN2c3ccccc3Sc3ccc(Cl)cc32)CC1 |  |  |  | inactive | inactive | inactive | inactive |
| O=C(CCC(=O)N1CCOc2ccc(Cl)cc21)NCCCN1CCN(c2ccccc2F)CC1 |  |  |  | inactive | inactive | inactive | inactive |
| CC(C)n1c(O)c(N=NC(=O)C2COc3ccccc3O2)c2ccccc21 (stereo unspecified) | 234% (active) | 66.5% (active) | 208% (active) | inactive |  |  |  |
| CC1CCCCN1S(=O)(=O)c1ccc(S(=O)(=O)N(CC(=O)Nc2ccccc2)Cc2cccs2)cc1 (stereo unspecified) |  |  |  | inactive | inactive | inactive | inactive |
| CCCCNC(=O)/C(C#N)=C/c1ccc2c(c1)OCCO2 |  | 18.5% (active) |  | inactive | inactive |  | inactive |
| CCn1c(SCC(=O)NC(=O)NCc2ccco2)nc2sc(C)c(C)c2c1=O | 184% (active) | 40.5% (active) | 173% (active) | inactive |  |  |  |
| O=c1[nH]c2ccc(Cl)cc2c(-c2ccccc2)c1N1CCN(CCO)CC1 |  |  |  | inactive | inactive | inactive | inactive |
| CCOc1ccc(/C=C2/SC(=O)NC2=S)cc1 | 425% (active) | 138% (active) | 379% (active) | inactive |  |  |  |
| COc1ccc(OCC(=O)NNC(=O)c2cccs2)cc1 | 146% (active) | 47.5% (active) | 168% (active) | inactive |  |  |  |
| COc1ccc(C)cc1-n1c(SCC(=O)Nc2cc(C)on2)nc2ccccc2c1=O |  |  |  | inactive | inactive | inactive | inactive |
| CCC(NC(=O)CCc1nnc(-c2cc(C)on2)o1)C12CC3CC(CC(C3)C1)C2 (stereo unspecified) |  |  |  | inactive | inactive | inactive | inactive |
| COC(=O)c1sc(-c2ccccc2)cc1NC(=O)C1CC1 |  |  |  | inactive | inactive | inactive | inactive |
| O=C(CSc1nnc(SCc2cccc3ccccc23)s1)c1ccc2c(c1)OCO2 | 163% (active) |  |  | inactive |  | inactive | inactive |
| COc1cc(-c2nnc(COC(=O)c3cccn3C)o2)cc(OC)c1OC |  |  |  | inactive | inactive | inactive | inactive |
| O=C1OCCC1Sc1nc2ccccc2c(=O)n1Cc1ccc(F)cc1 (stereo unspecified) | 158% (active) | 44% (active) | 169% (active) | inactive |  |  |  |
| Oc1c(Cl)cc(Cl)cc1C=Nc1ccc2c(c1)OCCO2 | 174% (active) | 25.5% (active) |  | inactive |  |  | inactive |
| C=CCn1sc(=N)c(C#N)c1N | 528% (active) | 195% (active) | 492% (active) | inactive |  |  |  |
| Cn1ccnc1C(OC(=O)c1ccc(Cl)cc1)C(F)(F)F (stereo unspecified) |  |  |  | inactive | inactive | inactive | inactive |
| O=C(NC(=S)Nc1ccccc1N1CCOCC1)c1sc2ccccc2c1Cl |  | 34% (active) |  | inactive | inactive |  | inactive |
| CCOc1ccc(-n2cc(-c3ccccc3)c3c(=S)nc[nH]c32)cc1 | 337% (active) | 192% (active) | 389% (active) | inactive |  |  |  |
| CCOC(=O)c1nnn(CC(=O)Nc2cc(Cl)ccc2C)c1C(=O)OCC | 164% (active) | 33% (active) |  | inactive |  |  | inactive |

| Compound | activation [1] | potentiation [2] | potentiation [3] | outcome [4] | outcome [1] | outcome [2] | outcome [3] |
| --- | --- | --- | --- | --- | --- | --- | --- |
| CCOc1ccc(-n2cc(C(=O)Nc3cccc(C)n3)c3cc(OC)c(OC)cc3c2=O)cc1 |  |  |  | inactive | inactive | inactive | inactive |
| O=C(CNC(=O)c1ccccc1)NCc1ccc(Cl)cc1 |  |  |  | inactive | inactive | inactive | inactive |
| CSC(C(=O)c1cc2ccccc2o1)c1ccccc1 (stereo unspecified) |  |  |  | inactive | inactive | inactive | inactive |
| Oc1c(Br)cc(Cl)cc1C=Nc1ccccc1Br | 296% (active) | 161% (active) | 310% (active) | inactive |  |  |  |
| Cc1nc2ccccc2c(N)c1C(=O)/C=C/c1ccccc1 |  |  |  | inactive | inactive | inactive | inactive |
| CCOC(=O)c1ccc(-c2ccc(C3Nc4ccccc4C(=O)N3O)o2)cc1 (stereo unspecified) |  |  |  | inactive | inactive | inactive | inactive |
| NC(=S)n1[nH]c(-c2ccc([N+](=O)[O-])cc2)c(N=Nc2cccc(Cl)c2)c1=O | 150% (active) | 34.5% (active) | 179% (active) | inactive |  |  |  |
| Cc1ccc(/C=C/C(=O)c2ccccc(=O)c2O)cc1C | 174% (active) | 56.5% (active) | 276% (active) | inactive |  |  |  |
| CCc1ccc(S(=O)(=O)NC(=S)NC2CCCCC2)cc1 | 330% (active) | 108% (active) | 312% (active) | inactive |  |  |  |
| CNc1nc(N)c([N+](=O)[O-])c(Nc2cccc(F)c2)n1 |  |  |  | inactive | inactive | inactive | inactive |
| Cc1ccc(Nc2c([N+](=O)[O-])ccc3nonc23)c(C)c1 |  |  |  | inactive | inactive | inactive | inactive |
| O=C(NC(=S)N1CCN(C/C=C/c2ccccc2)CC1)c1c(F)cccc1F | 139% (active) | 28.5% (active) |  | inactive |  |  | inactive |
| CC(C)CSc1n[nH]c(=S)s1 |  |  | 145% (active) | inactive | inactive | inactive |  |
| C=CCn1c(SCN2C(=O)c3ccccc3C2=O)nc2ccc(Cl)cc2c1=O | 152% (active) |  |  | inactive |  | inactive | inactive |
| CC1CCN(C(=S)NC(=O)c2cccc([N+](=O)[O-])c2)CC1 | 207% (active) | 41.5% (active) | 189% (active) | inactive |  |  |  |
| COC(=O)C1=C(C(=O)OC)[C@@H]2N(C)c3ccccc3[C@@]23C[C@@H](C(=O)OC)N(C(=O)c2ccc(Br)cc2)C3=N1 | 158% (active) | 104% (active) | 204% (active) | inactive |  |  |  |
| NC(=O)c1nsc(C(=O)N(CC(=O)NC2CCCCC2)c2ccc(Cl)cc2)c1N |  |  |  | inactive | inactive | inactive | inactive |
| S=c1[nH]c(-c2ccccc2)cs1 | 380% (active) | 184% (active) | 464% (active) | inactive |  |  |  |
| O=C(Nc1cc(=O)[nH]c(=O)[nH]1)c1cccc(Br)c1 |  |  |  | inactive | inactive | inactive | inactive |
| O=C(NNc1ncc(C(F)(F)F)cc1Cl)c1c(Cl)cccc1Cl |  |  |  | inactive | inactive | inactive | inactive |
| Cc1cccc(Nc2ccccc2C(=O)OCC(=O)N(C)C2CCS(=O)(=O)C2)c1C (stereo unspecified) |  |  |  | inactive | inactive | inactive | inactive |
| O=C(O)CCSc1ncnc2sc(-c3ccccc3)cc12 | 180% (active) | 89.5% (active) | 220% (active) | inactive |  |  |  |
| C/C(=N\NC(=S)Nc1ccc(C)cc1)c1cc2ccccc2o1 |  | 97% (active) | 169% (active) | inactive | inactive |  |  |
| Cc1cc(Br)ccc1OCC(=O)NNC(=O)C(=O)Nc1ccccc1 | 406% (active) | 224% (active) | 478% (active) | inactive |  |  |  |
| CCSc1nnc(NC(=O)[C@H](C)NC(=O)c2ccccc2Cl)s1 |  |  |  | inactive | inactive | inactive | inactive |
| Cc1ccc(-c2nc(N)s[n+]2-c2ccccc2)cc1 | 187% (active) | 157% (active) | 155% (active) | inactive |  |  |  |
| Cc1[nH][nH]c(=O)c1C(c1ccc(-c2ccc(F)cc2)o1)c1c(C)[nH][nH]c1=O |  |  |  | inactive | inactive | inactive | inactive |

Source: PubChem BioAssay
